# Measurements reported in ChEMBL document CHEMBL4428078, “Discovery of S3-Truncated, C-6 Heteroaryl Substituted Aminothiazine β-Site APP Cleaving Enzyme-1 (BACE1) Inhibitors” (J Med Chem, 2016).
# Columns and labels:
# [1] = Metabolic stability in human liver microsomes assessed as compound remaining at 0.5 uM measured after 10 mins; type: ADME, Microsome; settings: read-out: Stability
# Procedure, shortened: (§1)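 Test compound at 0.5 µM incubated 10 min with mouse, rat or human liver microsomes. Read-out is percent of parent compound remaining.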
# [2] = Metabolic stability in mouse liver microsomes assessed as compound remaining at 0.5 uM measured after 10 mins; type: ADME, Microsome; settings: read-out: Stability; procedure, shortened: as §1
# [3] = Metabolic stability in rat liver microsomes assessed as compound remaining at 0.5 uM measured after 10 mins; type: ADME, Microsome; settings: read-out: Stability; procedure, shortened: as §1
# Beta-secretase 1 = Beta-secretase 1 (Homo sapiens, UniProt P56817); experiment: Inhibition of BACE1 in human H4 cells expressing swedish mutant APP751 assessed as reduction in amyloid beta level measured after 19 hrs; type: cell-based
# [4] = Plasma concentration in mouse at 30 mg/kg, po measured after 3 hrs; type: ADME, organism-based
# Procedure, shortened: (§2)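 Young mice given a single oral dose of 30 mg/kg. Total brain and plasma drug levels were measured 3 h post-dose and the brain/plasma ratio derived.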
# [5] = Drug uptake in mouse brain at 30 mg/kg, po measured after 3 hrs; type: ADME, organism-based; settings: read-out: Drug uptake; procedure, shortened: as §2
# [6] = Ratio of drug level in brain to plasma of mouse at 30 mg/kg, po measured at 3 hrs post dose; type: ADME, organism-based; settings: read-out: BPR; procedure, shortened: as §2
# Rattus norvegicus [7] = experiment: In vivo inhibition of BACE1 in po dosed rat assessed as reduction in brain amyloid beta40 level measured after 5 hrs by ELISA relative to control
# [8] = Fraction unbound in rat plasma at 1 to 10 mg/kg, po; type: ADME, organism-based; settings: in vivo
# Rattus norvegicus [9] = experiment: In vivo inhibition of BACE1 in po dosed rat assessed as reduction in brain amyloid beta42 level measured after 5 hrs by ELISA
# Cytochrome P450 3A4 = Cytochrome P450 3A4 (Homo sapiens, UniProt P08684); experiment: Inhibition of recombinant human CYP3A4 preincubated for 10 mins followed by addition of BFC as substrate measured after 45 mins; type: ADME
# Procedure, shortened: (§3)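 Inhibition of recombinant human CYP1A2, CYP2C9, CYP2C19, CYP2D6 and CYP3A4 enzymes, reported as IC50.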
# [10] = Plasma concentration in rat at 3 mg/kg, po measured after 5 hrs; type: ADME, organism-based
# Procedure, shortened: (§4)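 Female rats dosed orally in PEG-400:EtOH:Tween 80 (84:15:1) at 1, 3 or 10 mg/kg. Plasma and brain were collected 5 h post-dose, N=5 rats/dose. Total drug concentrations were determined and the brain/plasma ratio calculated. Values are means with SD.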
# [11] = Ratio of fraction unbound in rat plasma to IC50 for BACE1 in human H4 cells expressing swedish mutant APP751; type: ADME, cell-based
# [12] = Ratio of drug level in brain to plasma of rat at 3 mg/kg, po measured at 5 hrs post dose; type: ADME, organism-based; settings: read-out: BPR; procedure, shortened: as §4
# Cytochrome P450 2C19 = Cytochrome P450 2C19 (Homo sapiens, UniProt P33261); experiment: Inhibition of recombinant human CYP2C19 preincubated for 10 mins followed by addition of CEC as substrate measured after 45 mins; type: ADME; procedure, shortened: as §3
# [13] = Fraction unbound in human plasma; type: ADME, cell-free
# Procedure, shortened: (§5)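 Unbound fraction of drug determined in human, rat and mouse plasma, reported as percent unbound.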
# [14] = Drug uptake in rat brain at 3 mg/kg, po measured after 5 hrs; type: ADME, organism-based; settings: read-out: Drug uptake; procedure, shortened: as §4
# [15] = Clearance in rat plasma at 2 mg/kg, iv administered as bolus or 10 mg/kg, po; type: ADME, organism-based
# Procedure, shortened: (§6)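 Rats given a 2 mg/kg IV bolus or 10 mg/kg orally for IV/PO pharmacokinetics. Clearance and volume of distribution come from the IV arm. Clearance is also expressed against rat hepatic blood flow.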
# [16] = Fraction unbound in mouse plasma; type: ADME, cell-free; procedure, shortened: as §5
# [17] = Cmax in rat at 10 mg/kg, po measured after 5 hrs; type: ADME, organism-based; set-up: dose 10 mg/kg, route oral; settings: in vivo
# Procedure, shortened: (§7)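 Rat IV/PO pharmacokinetics with a 2 mg/kg IV bolus and a 10 mg/kg oral dose. […] Oral bioavailability is calculated from the IV and PO AUC values.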
# Cytochrome P450 2C9 = Cytochrome P450 2C9 (Homo sapiens, UniProt P11712); experiment: Inhibition of recombinant human CYP2C9 preincubated for 10 mins followed by addition of MFC as substrate measured after 45 mins; type: ADME; procedure, shortened: as §3
# [18] = Plasma concentration in rat at 10 mg/kg, po measured after 5 hrs; type: ADME, organism-based; procedure, shortened: as §4
# [19] = Volume of distribution in rat plasma at 2 mg/kg, iv administered as bolus or 10 mg/kg, po; type: ADME, organism-based; procedure, shortened: as §6
# [20] = Oral bioavailability in rat at 10 mg/kg measured after 5 hrs; type: ADME, organism-based; settings: in vivo; procedure, shortened: as §7
# [21] = Ratio of drug level in brain to plasma of rat at 1 mg/kg, po measured at 5 hrs post dose; type: ADME, organism-based; settings: read-out: BPR; procedure, shortened: as §4
# [22] = Fraction unbound in rat plasma; type: ADME, cell-free; procedure, shortened: as §5
# [23] = Drug uptake in rat brain at 1 mg/kg, po measured after 5 hrs; type: ADME, organism-based; settings: read-out: Drug uptake; procedure, shortened: as §4
# Cytochrome P450 2D6 = Cytochrome P450 2D6 (Homo sapiens, UniProt P10635); experiment: Inhibition of recombinant human CYP2D6 preincubated for 10 mins followed by addition of AMMC as substrate measured after 45 mins; type: ADME; procedure, shortened: as §3
# Cytochrome P450 1A2 = molecular target: T1, Cytochrome P450 1A2 (Homo sapiens, UniProt P05177); experiment: Inhibition of recombinant human CYP1A2 preincubated for 10 mins followed by addition of CEC as substrate measured after 45 mins; type: ADME; procedure, shortened: as §3
# T1 sequence (P05177 whole entry): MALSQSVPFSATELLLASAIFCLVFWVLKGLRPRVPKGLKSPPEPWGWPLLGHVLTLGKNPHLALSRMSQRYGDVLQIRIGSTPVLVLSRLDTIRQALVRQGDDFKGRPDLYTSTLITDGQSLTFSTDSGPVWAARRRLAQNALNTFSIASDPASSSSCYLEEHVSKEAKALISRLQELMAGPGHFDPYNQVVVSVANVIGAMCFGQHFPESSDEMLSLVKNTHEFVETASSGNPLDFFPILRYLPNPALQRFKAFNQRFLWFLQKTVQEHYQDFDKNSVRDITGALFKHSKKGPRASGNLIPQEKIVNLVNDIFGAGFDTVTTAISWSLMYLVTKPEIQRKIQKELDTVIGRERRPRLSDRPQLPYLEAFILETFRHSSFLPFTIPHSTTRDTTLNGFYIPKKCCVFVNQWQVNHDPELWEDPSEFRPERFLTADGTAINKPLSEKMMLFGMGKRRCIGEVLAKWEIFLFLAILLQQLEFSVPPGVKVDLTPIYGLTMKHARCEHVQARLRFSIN
# [24] = Drug uptake in rat brain at 10 mg/kg, po measured after 5 hrs; type: ADME, organism-based; settings: read-out: Drug uptake; procedure, shortened: as §4
# [25] = Clearance in rat plasma at 2 mg/kg, iv administered as bolus or 10 mg/kg, po relative to hepatic blood flow; type: ADME, organism-based; settings: in vivo; procedure, shortened: as §6
# [26] = Plasma concentration in rat at 1 mg/kg, po measured after 5 hrs; type: ADME, organism-based; procedure, shortened: as §4
# [27] = Ratio of drug level in brain to plasma of rat at 10 mg/kg, po measured at 5 hrs post dose; type: ADME, organism-based; settings: read-out: BPR; procedure, shortened: as §4
# Rattus norvegicus [28] = experiment: In vivo inhibition of BACE1 in po dosed rat assessed as reduction in total amyloid beta level in brain measured after 5 hrs by ELISA relative to control
# Rattus norvegicus [29] = experiment: In vivo inhibition of BACE1 in po dosed rat assessed as reduction in brain amyloid beta42 level measured after 5 hrs by ELISA relative to control
# Mus musculus = experiment: In vivo inhibition of BACE1 in mouse assessed as reduction in brain amyloid beta level at 30 mg/kg, po measured after 3 hrs by ELISA relative to control; type: functional
# Procedure, shortened: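 Young mice dosed orally at 30 mg/kg. Brain Aβ was measured 3 h post-dose and expressed as percent reduction.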
# Beta-secretase 1, sequence (P56817 whole entry): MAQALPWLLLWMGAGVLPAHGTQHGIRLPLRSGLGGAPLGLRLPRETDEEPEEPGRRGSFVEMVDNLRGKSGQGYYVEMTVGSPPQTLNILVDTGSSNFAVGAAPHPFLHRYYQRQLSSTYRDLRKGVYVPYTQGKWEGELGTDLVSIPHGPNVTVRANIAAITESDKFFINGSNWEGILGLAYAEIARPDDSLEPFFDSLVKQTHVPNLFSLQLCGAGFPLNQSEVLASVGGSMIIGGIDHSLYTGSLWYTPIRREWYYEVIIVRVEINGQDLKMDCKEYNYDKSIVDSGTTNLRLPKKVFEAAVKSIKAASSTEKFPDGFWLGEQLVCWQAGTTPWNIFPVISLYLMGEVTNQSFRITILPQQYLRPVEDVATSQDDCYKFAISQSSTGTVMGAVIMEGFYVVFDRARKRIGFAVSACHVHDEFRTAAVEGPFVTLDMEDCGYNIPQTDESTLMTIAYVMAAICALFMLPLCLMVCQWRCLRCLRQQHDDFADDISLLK
# Cytochrome P450 3A4, sequence (P08684 whole entry): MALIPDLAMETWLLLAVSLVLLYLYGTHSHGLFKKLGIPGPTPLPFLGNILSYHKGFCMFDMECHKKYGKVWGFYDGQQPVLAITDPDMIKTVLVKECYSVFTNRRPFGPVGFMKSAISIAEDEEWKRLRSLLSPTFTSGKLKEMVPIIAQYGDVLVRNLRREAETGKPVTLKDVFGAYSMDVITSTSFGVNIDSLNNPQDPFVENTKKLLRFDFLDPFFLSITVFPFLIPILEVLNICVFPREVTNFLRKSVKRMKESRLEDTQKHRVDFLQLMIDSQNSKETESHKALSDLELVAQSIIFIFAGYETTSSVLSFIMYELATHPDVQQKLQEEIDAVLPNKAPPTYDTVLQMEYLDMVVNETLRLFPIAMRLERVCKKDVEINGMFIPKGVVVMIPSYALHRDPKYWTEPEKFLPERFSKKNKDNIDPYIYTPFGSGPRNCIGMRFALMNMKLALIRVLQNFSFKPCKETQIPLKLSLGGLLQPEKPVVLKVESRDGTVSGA
# Cytochrome P450 2D6, sequence (P10635 whole entry): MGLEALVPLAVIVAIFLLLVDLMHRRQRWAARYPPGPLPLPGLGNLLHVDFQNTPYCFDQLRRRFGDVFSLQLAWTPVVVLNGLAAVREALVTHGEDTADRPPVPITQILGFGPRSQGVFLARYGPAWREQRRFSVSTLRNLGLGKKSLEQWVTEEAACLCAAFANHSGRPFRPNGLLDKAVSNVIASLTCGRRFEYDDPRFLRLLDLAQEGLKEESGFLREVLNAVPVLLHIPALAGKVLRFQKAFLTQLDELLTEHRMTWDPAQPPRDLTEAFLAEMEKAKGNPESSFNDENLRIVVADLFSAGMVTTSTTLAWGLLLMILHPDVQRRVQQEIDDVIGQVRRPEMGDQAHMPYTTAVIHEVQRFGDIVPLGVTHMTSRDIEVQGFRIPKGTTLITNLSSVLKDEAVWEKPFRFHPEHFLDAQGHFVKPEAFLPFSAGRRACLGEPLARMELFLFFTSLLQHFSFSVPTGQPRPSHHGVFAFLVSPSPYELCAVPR
# Cytochrome P450 2C19, sequence (P33261 whole entry): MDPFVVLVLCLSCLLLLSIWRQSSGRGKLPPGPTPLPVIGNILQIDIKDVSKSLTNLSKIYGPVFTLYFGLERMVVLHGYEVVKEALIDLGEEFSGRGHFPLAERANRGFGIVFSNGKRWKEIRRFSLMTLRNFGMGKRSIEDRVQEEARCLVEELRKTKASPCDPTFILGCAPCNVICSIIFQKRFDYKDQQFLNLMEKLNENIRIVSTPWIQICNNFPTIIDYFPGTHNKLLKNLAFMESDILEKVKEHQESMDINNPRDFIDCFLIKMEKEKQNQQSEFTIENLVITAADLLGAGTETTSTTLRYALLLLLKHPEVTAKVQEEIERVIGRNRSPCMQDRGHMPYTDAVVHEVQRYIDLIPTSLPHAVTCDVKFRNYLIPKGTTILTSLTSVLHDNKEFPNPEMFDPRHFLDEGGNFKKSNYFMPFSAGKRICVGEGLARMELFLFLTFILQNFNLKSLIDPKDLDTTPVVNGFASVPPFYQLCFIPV
# Cytochrome P450 2C9, sequence (P11712 whole entry): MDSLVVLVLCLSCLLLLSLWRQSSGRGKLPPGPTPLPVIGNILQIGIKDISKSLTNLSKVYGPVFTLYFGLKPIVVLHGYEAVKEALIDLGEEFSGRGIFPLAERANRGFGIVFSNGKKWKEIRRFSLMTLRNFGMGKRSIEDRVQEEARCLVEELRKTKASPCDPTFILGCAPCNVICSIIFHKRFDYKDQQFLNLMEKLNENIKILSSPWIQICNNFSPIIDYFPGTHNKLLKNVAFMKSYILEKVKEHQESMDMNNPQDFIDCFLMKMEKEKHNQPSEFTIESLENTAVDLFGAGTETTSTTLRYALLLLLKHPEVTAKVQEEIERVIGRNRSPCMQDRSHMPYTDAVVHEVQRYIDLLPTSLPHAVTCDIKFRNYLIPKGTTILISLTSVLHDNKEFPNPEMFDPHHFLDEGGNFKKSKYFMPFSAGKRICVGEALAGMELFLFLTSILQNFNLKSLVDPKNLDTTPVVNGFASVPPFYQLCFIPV
compound,measurement,setting,value
Cc1noc(C(F)F)c1[C@@H]1C[C@@](C)(c2ccc(F)cc2F)N=C(N)S1,"remaining at 10 min, 0.5 µM",[1],35%
same,"remaining at 10 min, 0.5 µM",[2],59%
same,"remaining at 10 min, 0.5 µM",[3],67%
same,IC50,Beta-secretase 1,420 nM
Cc1noc(C)c1[C@@H]1C[C@@](C)(c2cc(-c3cncnc3)c(F)cc2F)N=C(N)S1,concentration at 3 h,[4],7.4 µM
same,concentration at 3 h,[5],0.58 µM
same,Kp at 3 h,[6],0.08
C[C@@]1(c2ccc(F)cc2F)C[C@@H](c2cncnc2)SC(N)=N1,inhibition,Rattus norvegicus [7],Dose-dependent effect
same,"remaining at 10 min, 0.5 µM",[1],90%
same,Cp(f),[8],1.8 µM
same,EC50,Rattus norvegicus [9],3.8 µM
same,IC50,Cytochrome P450 3A4,> 20 µM
same,concentration at 5 h,[10],1800 nM
same,Ratio,[11],6
same,Kp at 5 h,[12],1.8
same,IC50,Cytochrome P450 2C19,9 µM
same,concentration at 3 h,[4],6.7 µM
same,fraction unbound,[13],0.37
same,concentration at 3 h,[5],6.7 µM
same,concentration at 5 h,[14],2800 nM
same,clearance,[15],12 mL/min/kg
same,fraction unbound,[16],0.42
same,"remaining at 10 min, 0.5 µM",[2],68%
same,Cmax,[17],3.7 µM
same,"remaining at 10 min, 0.5 µM",[3],95%
same,IC50,Beta-secretase 1,310 nM
same,IC50,Cytochrome P450 2C9,> 20 µM
same,concentration at 5 h,[18],6.6 µM
same,Vd,[19],8.2 L/kg
same,bioavailability,[20],> 100%
same,Kp at 5 h,[21],2.8
same,fraction unbound,[22],0.48
same,Kp at 3 h,[6],1.8
same,concentration at 5 h,[23],2300 nM
same,IC50,Cytochrome P450 2D6,> 20 µM
same,IC50,Cytochrome P450 1A2,> 20 µM
same,concentration at 5 h,[24],12 µM
same,CL,[25],20%
same,concentration at 5 h,[26],820 nM
same,Kp at 5 h,[27],1.8
same,inhibition,Rattus norvegicus [28],Dose-dependent effect
same,inhibition,Rattus norvegicus [29],Dose-dependent effect
Cc1nocc1[C@@H]1C[C@@](C)(c2ccc(F)cc2F)N=C(N)S1,"remaining at 10 min, 0.5 µM",[1],65%
same,"remaining at 10 min, 0.5 µM",[2],80%
same,"remaining at 10 min, 0.5 µM",[3],77%
same,IC50,Beta-secretase 1,300 nM
Cn1nccc1[C@@H]1C[C@@](C)(c2ccc(F)cc2F)N=C(N)S1,"remaining at 10 min, 0.5 µM",[1],70%
same,concentration at 3 h,[4],4.3 µM
same,concentration at 3 h,[5],4.3 µM
same,inhibition in vivo at 30 mg/kg,Mus musculus,62%
same,"remaining at 10 min, 0.5 µM",[2],72%
same,"remaining at 10 min, 0.5 µM",[3],78%
same,IC50,Beta-secretase 1,350 nM
same,Kp at 3 h,[6],1.3
Cc1noc(C)c1[C@@H]1C[C@@](C)(c2ccc(F)cc2F)N=C(N)S1,inhibition,Rattus norvegicus [7],Dose-dependent effect
same,"remaining at 10 min, 0.5 µM",[1],24%
same,concentration at 3 h,[4],4.8 µM
same,concentration at 3 h,[5],3.6 µM
same,inhibition in vivo at 30 mg/kg,Mus musculus,62%
same,"remaining at 10 min, 0.5 µM",[2],72%
same,"remaining at 10 min, 0.5 µM",[3],78%
same,IC50,Beta-secretase 1,150 nM
same,Kp at 3 h,[6],0.75
same,inhibition,Rattus norvegicus [28],Dose-dependent effect
same,inhibition,Rattus norvegicus [29],Dose-dependent effect
Cc1noc(-c2ccc(F)cc2)c1[C@@H]1C[C@@](C)(c2ccc(F)cc2F)N=C(N)S1,"remaining at 10 min, 0.5 µM",[1],45%
same,"remaining at 10 min, 0.5 µM",[2],53%
same,"remaining at 10 min, 0.5 µM",[3],88%
same,IC50,Beta-secretase 1,410 nM
CCc1noc(CC)c1[C@@H]1C[C@@](C)(c2ccc(F)cc2F)N=C(N)S1,"remaining at 10 min, 0.5 µM",[1],35%
same,"remaining at 10 min, 0.5 µM",[2],59%
same,"remaining at 10 min, 0.5 µM",[3],67%
same,IC50,Beta-secretase 1,420 nM
